Columns and labels:
Leishmania chagasi [1] = experiment: Antileishmanial activity against Leishmania donovani chagasi PP75 at 20 ug/ml; assay type: functional
Leishmania chagasi [2] = experiment: Antileishmanial activity against Leishmania donovani chagasi PP75 at 5 ug/ml; assay type: functional
Trypanosoma cruzi [3] = experiment: Trypanocidal activity against Trypanosoma cruzi Tulahuen epimastigotes at 2.5 ug/ml after 48 hrs relative to control; assay type: functional; conditions: Tuluhuen
How it was run: (§1)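 T. cruzi epimastigotes in LIT medium with 10% FCS at 28 °C (inoculum 10^6 cells/mL) were exposed to compound (final DMSO <0.5%) for 48 h. Parasites were counted in a hemocytometer and compared with extract-free controls, in triplicate.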

Mus musculus [4] = experiment: Toxicity in Plasmodium berghei NK65 infected mice (Mus musculus) at 8 mg/kg administered daily for 4 days; assay type: organism-based; parameters: dose 8 mg/kg; conditions: in vivo, 96 h
How it was run: (§2)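 Mice infected with P. berghei NK 65 on day 1 were dosed daily for four consecutive days in the four-day suppressive test. Lethality was recorded on day 4.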

Plasmodium berghei [5] = experiment: Antiplasmodial activity as reduced parasitaemia in Plasmodium berghei NK65 infected mice (Mus musculus) at 8 mg/kg/day for 4 days; assay type: functional; parameters: scale not given: the % may be the effect or the level left
How it was run: (§3)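 Four-day suppressive test adapted from Peters: mice were inoculated with P. berghei NK 65 on day 1 and treated daily for four consecutive days. A blood smear was taken on day 5, and parasitemia was compared with infected untreated controls.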

[6] = Cytotoxicity against BALB/c mouse peritoneal macrophages assessed as survival at 20 ug/ml; assay type: cell-based, Macrophage; conditions: read-out: Activity
Leishmania amazonensis [7] = experiment: Antileishmanial activity against Leishmania amazonensis MHOM/GF/84/CAY H-142 promastigotes at 2.5 ug/ml after 72 hrs relative to control
Leishmania braziliensis [8] = experiment: Antileishmanial activity against Leishmania braziliensis MHOM/BR/75/M2903 promastigotes at 10 ug/ml after 72 hrs relative to control; assay type: functional; conditions: MHOM/BR/75/M2903, 72 h
How it was run: (§4)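 Promastigotes, 50 000 per well, were exposed to compound in liquid medium (final DMSO <0.1%) at 27 °C for 72 h. Growth was judged by inverted-phase microscopy of a culture drop against extract-free controls. Assays were run in triplicate.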

Leishmania chagasi [9] = experiment: Antileishmanial activity against Leishmania donovani chagasi PP75 at 10 ug/ml; assay type: functional
Leishmania braziliensis [10] = experiment: Antileishmanial activity against Leishmania braziliensis MHOM/BR/75/M2903 promastigotes at 2.5 ug/ml after 72 hrs relative to control; assay type: functional; conditions: MHOM/BR/75/M2903, 72 h; how it was run: as §4
Mus musculus [11] = experiment: Toxicity in Plasmodium berghei NK65 infected mice (Mus musculus) at 16 mg/kg administered daily for 4 days; assay type: organism-based; parameters: dose 16 mg/kg; conditions: in vivo, 96 h; how it was run: as §2
Leishmania amazonensis [12] = experiment: Antileishmanial activity against Leishmania amazonensis MHOM/GF/84/CAY H-142 promastigotes at 5 ug/ml after 72 hrs relative to control
[13] = Selectivity index, ratio of IC50 for KB cells to IC50 for chloroquine -sensitive Plasmodium falciparum 2087; assay type: toxicity, cell-based; conditions: human, read-out: Ratio IC50
Plasmodium berghei [14] = experiment: Antiplasmodial activity as reduced parasitaemia in Plasmodium berghei NK65 infected mice (Mus musculus) at 32 mg/kg/day for 4 days; assay type: functional; parameters: scale not given: the % may be the effect or the level left; how it was run: as §3
Leishmania braziliensis [15] = experiment: Antileishmanial activity against Leishmania braziliensis MHOM/BR/75/M2903 promastigotes at 20 ug/ml after 72 hrs relative to control; assay type: functional; conditions: MHOM/BR/75/M2903, 72 h; how it was run: as §4
Trypanosoma cruzi [16] = experiment: Trypanocidal activity against Trypanosoma cruzi Tulahuen epimastigotes at 5 ug/ml after 48 hrs relative to control; assay type: functional; conditions: Tuluhuen; how it was run: as §1
[17] = Cytotoxicity against BALB/c mouse peritoneal macrophages assessed as survival at 5 ug/ml; assay type: cell-based, Macrophage; conditions: read-out: Activity
Leishmania chagasi [18] = experiment: Antileishmanial activity against Leishmania donovani chagasi PP75 at 2.5 ug/ml; assay type: functional
Plasmodium falciparum [19] = experiment: Antimalarial activity against chloroquine-sensitive Plasmodium falciparum 2087 after 24 hrs; assay type: functional, organism-based
How it was run: (§5)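 P. falciparum strains 2087 and INDO kept in human erythrocytes. Samples were dissolved with DMSO (≤0.1% in dilutions) in RPMI 1640 and tested in triplicate with O+ red cells at 5% hematocrit and 1% parasitemia. Plates were incubated 24 h at 37 °C by candle-jar, then 48 h more with daily medium change. Parasitemia was counted by day-3 smear; IC50 came from linear regression of % inhibition versus control.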

Plasmodium berghei [20] = experiment: Antiplasmodial activity as reduced parasitaemia in Plasmodium berghei NK65 infected mice (Mus musculus) at 16 mg/kg/day for 4 days; assay type: functional; parameters: scale not given: the % may be the effect or the level left; how it was run: as §3
Leishmania amazonensis [21] = experiment: Antileishmanial activity against Leishmania amazonensis MHOM/GF/84/CAY H-142 promastigotes at 10 ug/ml after 72 hrs relative to control
[22] = Cytotoxicity against BALB/c mouse peritoneal macrophages assessed as survival at 10 ug/ml; assay type: cell-based, Macrophage; conditions: read-out: Activity
Trypanosoma cruzi [23] = experiment: Trypanocidal activity against Trypanosoma cruzi Tulahuen epimastigotes at 10 ug/ml after 48 hrs relative to control; assay type: functional; conditions: Tuluhuen; how it was run: as §1
Plasmodium falciparum [24] = experiment: Antimalarial activity against chloroquine-resistant Plasmodium falciparum Indo after 24 hrs; assay type: functional, organism-based; how it was run: as §5
[25] = Selectivity index, ratio of IC50 for KB cells to IC50 for chloroquine-resistant Plasmodium falciparum INDO; assay type: toxicity, cell-based; conditions: human, read-out: Ratio IC50
KB = experiment: Cytotoxicity against human KB cells; assay type: cell-based
Leishmania braziliensis [26] = experiment: Antileishmanial activity against Leishmania braziliensis MHOM/BR/75/M2903 promastigotes at 5 ug/ml after 72 hrs relative to control; assay type: functional; conditions: MHOM/BR/75/M2903, 72 h; how it was run: as §4
Trypanosoma cruzi [27] = experiment: Trypanocidal activity against Trypanosoma cruzi Tulahuen epimastigotes at 20 ug/ml after 48 hrs relative to control; assay type: functional; conditions: Tuluhuen; how it was run: as §1
Leishmania amazonensis [28] = experiment: Antileishmanial activity against Leishmania amazonensis MHOM/GF/84/CAY H-142 promastigotes at 20 ug/ml after 72 hrs relative to control

## C[C@H]1CC[C@H]([C@@H](C)[C@H]2CC[C@H]3[C@@H]4CC=C5C[C@@H](N)CC[C@]5(C)[C@H]4CC[C@]23C)NC1
Leishmania chagasi [1]
  inhibition at 20 µg/mL: 100%
Leishmania chagasi [2]
  inhibition at 5 µg/mL: 50%
Trypanosoma cruzi [3]
  inhibition at 2.5 µg/mL: 0%
Mus musculus [4]
  Activity: Non-toxic
Plasmodium berghei [5]
  Activity: 16%
[6]
  viability at 20 ug/ml: 0%
Leishmania amazonensis [7]
  inhibition at 2.5 µg/mL: 0%
Leishmania braziliensis [8]
  inhibition at 10 µg/mL: 100%
Leishmania chagasi [9]
  inhibition at 10 µg/mL: 100%
Leishmania braziliensis [10]
  inhibition at 2.5 µg/mL: 0%
Mus musculus [11]
  Activity: Non-toxic
Leishmania amazonensis [12]
  inhibition at 5 µg/mL: 50%
[13]
  selectivity ratio: 2000
Plasmodium berghei [14]
  Activity: 69%
Leishmania braziliensis [15]
  inhibition at 20 µg/mL: 100%
Trypanosoma cruzi [16]
  inhibition at 5 µg/mL: 0%
[17]
  viability at 5 ug/ml: 0%
Leishmania chagasi [18]
  inhibition at 2.5 µg/mL: 0%
Plasmodium falciparum [19]
  IC50: 25 nM
Plasmodium berghei [20]
  Activity: 27%
Leishmania amazonensis [21]
  inhibition at 10 µg/mL: 100%
[22]
  viability at 10 ug/ml: 0%
Trypanosoma cruzi [23]
  inhibition at 10 µg/mL: 50%
Plasmodium falciparum [24]
  IC50: 176 nM
[25]
  selectivity ratio: 286
KB
  IC50: 50000 nM
Leishmania braziliensis [26]
  inhibition at 5 µg/mL: 50%
Trypanosoma cruzi [27]
  inhibition at 20 µg/mL: 100%
Leishmania amazonensis [28]
  inhibition at 20 µg/mL: 100%

## N=C(N)c1ccc(OCCCCCOc2ccc(C(=N)N)cc2)cc1 [PENTAMIDINE]
Leishmania braziliensis [8]
  inhibition at 10 µg/mL: 100%
Leishmania chagasi [9]
  inhibition at 10 µg/mL: 100%
Leishmania amazonensis [21]
  inhibition at 10 µg/mL: 100%
Trypanosoma cruzi [23]
  inhibition at 10 µg/mL: 100%

— ChEMBL document CHEMBL1151311, “A novel antiprotozoal aminosteroid from Saracha punctata” (J Nat Prod, 1998)
